Measured values from BindingDB's records for doi:10.1016/j.ejmech.2011.10.026 (National Cheng Kung University, 2012).

Target: T1, Nitric oxide synthase, inducible (Mus musculus, UniProt P29477)
T1 sequence (P29477 whole entry): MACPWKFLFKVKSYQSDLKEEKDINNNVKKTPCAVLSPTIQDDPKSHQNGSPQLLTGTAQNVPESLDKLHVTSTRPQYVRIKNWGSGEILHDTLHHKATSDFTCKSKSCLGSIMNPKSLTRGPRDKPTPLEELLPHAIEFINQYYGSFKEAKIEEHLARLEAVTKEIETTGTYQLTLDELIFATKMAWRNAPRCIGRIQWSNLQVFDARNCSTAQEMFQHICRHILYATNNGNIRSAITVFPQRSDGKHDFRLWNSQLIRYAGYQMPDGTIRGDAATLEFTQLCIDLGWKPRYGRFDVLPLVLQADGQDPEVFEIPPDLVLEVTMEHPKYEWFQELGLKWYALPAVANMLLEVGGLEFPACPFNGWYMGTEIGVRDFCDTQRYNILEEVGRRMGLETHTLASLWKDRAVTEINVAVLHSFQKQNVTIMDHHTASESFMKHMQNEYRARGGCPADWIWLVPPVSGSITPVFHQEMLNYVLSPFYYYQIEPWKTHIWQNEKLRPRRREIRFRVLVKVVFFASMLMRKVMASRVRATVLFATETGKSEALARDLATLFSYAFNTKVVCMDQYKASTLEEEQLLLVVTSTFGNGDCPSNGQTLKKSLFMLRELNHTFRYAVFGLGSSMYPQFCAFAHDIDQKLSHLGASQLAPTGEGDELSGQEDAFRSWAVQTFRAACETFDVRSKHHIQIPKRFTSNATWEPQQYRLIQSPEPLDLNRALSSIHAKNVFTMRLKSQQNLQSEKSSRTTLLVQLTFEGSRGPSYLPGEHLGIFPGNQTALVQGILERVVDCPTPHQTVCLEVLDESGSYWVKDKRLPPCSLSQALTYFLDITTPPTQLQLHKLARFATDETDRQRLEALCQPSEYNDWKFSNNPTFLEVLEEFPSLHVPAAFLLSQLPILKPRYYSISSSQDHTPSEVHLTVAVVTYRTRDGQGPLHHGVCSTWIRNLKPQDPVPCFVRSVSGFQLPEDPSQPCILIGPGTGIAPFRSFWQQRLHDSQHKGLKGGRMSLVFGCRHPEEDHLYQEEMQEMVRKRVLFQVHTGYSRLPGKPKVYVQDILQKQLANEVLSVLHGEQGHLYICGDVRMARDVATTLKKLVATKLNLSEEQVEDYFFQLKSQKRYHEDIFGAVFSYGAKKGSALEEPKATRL
Assay: Inhibition of iNOS-mediated nitric oxide production in LPS-stimulated mouse BV2 cells measured after 24 hrs of post-stimulation by Griess reaction method
Procedure, shortened: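 Murine BV2 microglia in DMEM with 5% FBS were given compound at 1–50 µM and stimulated with LPS 0.5 µg/mL. Nitrite accumulated in the medium was measured by Griess reagent 24 h after stimulation. IC50 given as mean ± SEM of three experiments on different days using cells from different passages.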

| IC50 | SMILES |
| --- | --- |
| 25.7 µM | COc1ccc(/C=C/C(=O)c2cc(C(=O)/C=C/c3ccc(OC)cc3)c(O)cc2O)cc1 |
| 8.09 µM | COc1cccc(/C=C/C(=O)c2cc(C(=O)/C=C/c3cccc(OC)c3)c(O)cc2O)c1 |
| 1.82 µM | COc1cccc(/C=C/C(=O)c2cc(C(=O)/C=C/c3cccc(OC)c3OC)c(O)cc2O)c1OC |
| 0.95 µM | COc1ccc(/C=C/C(=O)c2cc(C(=O)/C=C/c3ccc(OC)c(OC)c3)c(O)cc2O)cc1OC |
| 7.04 µM | COc1ccc(/C=C/C(=O)c2cc(C(=O)/C=C/c3ccc(OC)c(OC)c3OC)c(O)cc2O)c(OC)c1OC |
| 23.3 µM | COc1ccc(OC)c(/C=C/C(=O)c2cc(C(=O)/C=C/c3cc(OC)ccc3OC)c(O)cc2O)c1 |

Further lines, the molecule ahead of its results:

| SMILES | IC50 |
| --- | --- |
| O=C(/C=C/c1ccccc1)c1cc(C(=O)/C=C/c2ccccc2)c(O)cc1O | 5.44 µM |
| O=C(/C=C/c1ccco1)c1cc(C(=O)/C=C/c2ccco2)c(O)cc1O | 4 µM |
| Cc1ccc(/C=C/C(=O)c2cc(C(=O)/C=C/c3ccc(C)o3)c(O)cc2O)o1 | 36.3 µM |
| Cc1ccsc1/C=C/C(=O)c1cc(C(=O)/C=C/c2sccc2C)c(O)cc1O | 43.3 µM |
| O=C(/C=C/c1ccccn1)c1cc(C(=O)/C=C/c2ccccn2)c(O)cc1O | 8.65 µM |
| CC(=O)c1cc(C(=O)C=Cc2ccc3c(c2)OCO3)c(O)cc1O | 17.7 µM |
